Assay results: ChEMBL document CHEMBL1828509, “Synthesis, pharmacological evaluation and docking studies of coumarin derivatives” (2011)

Legend:
Format in all cases: functional
Escherichia coli [1] = assay: Antimicrobial activity against Escherichia coli MTCC 4315 at 50 ug/ml; details: read-out: IZ
Bacillus subtilis [2] = assay: Antimicrobial activity against Bacillus subtilis MTCC 1789 at 10 ug/ml; details: read-out: IZ
Bacillus subtilis [3] = assay: Antimicrobial activity against Bacillus subtilis MTCC 1789 at 25 ug/ml; details: read-out: IZ
Bacillus subtilis [4] = assay: Antimicrobial activity against Bacillus subtilis MTCC 1789 at 50 ug/ml; details: read-out: IZ
Aspergillus niger [5] = assay: Antifungal activity against Aspergillus niger MTCC 282 at 25 ug/ml; details: read-out: IZ
Rattus norvegicus [6] = assay: Antiinflammatory activity in Wistar albino rat assessed as inhibition of carrageenan-induced paw edema at 20 mg/kg, po administered 30 mins before carrageenan challenge measured after 1 hr by plethysmograph
Procedure, shortened: (§1)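 Male Wistar albino rats (150–200 g), six per group, dosed orally with 20 mg/kg suspension; control got 0.1 ml of 1% gum acacia suspension orally. After 30 min, 0.1 ml of 1% carrageenan in normal saline injected sub-plantar into the right hind paw. Paw volume measured by plethysmograph at 0, 1, 2, 3 and 4 h; percent edema inhibition versus control at matching time.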

Rattus norvegicus [7] = assay: Antiinflammatory activity in Wistar albino rat assessed as inhibition of carrageenan-induced paw edema at 20 mg/kg, po administered 30 mins before carrageenan challenge measured after 2 hrs by plethysmograph; procedure, shortened: as §1
Rattus norvegicus [8] = assay: Antiinflammatory activity in Wistar albino rat assessed as inhibition of carrageenan-induced paw edema at 20 mg/kg, po administered 30 mins before carrageenan challenge measured after 3 hrs by plethysmograph; procedure, shortened: as §1
Rattus norvegicus [9] = assay: Antiinflammatory activity in Wistar albino rat assessed as inhibition of carrageenan-induced paw edema at 20 mg/kg, po administered 30 mins before carrageenan challenge measured after 4 hrs by plethysmograph; procedure, shortened: as §1
Mus musculus = assay: Analgesic activity in mouse assessed as inhibition of acetic acid-induced writhing administered 30 mins before acetic acid challenge measured after 30 mins relative to control; parameters: concentration or dose not given beside the values
Procedure, shortened: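 Groups of six mice (20–30 g, both sexes, pregnant females excluded) dosed with test compound; 30 min later 0.25 ml/mouse of 0.5% acetic acid given i.p. Writhes counted over the next 30 min. Mean writhes per group ± SE; percent decrease versus untreated control mice.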

Escherichia coli [10] = assay: Antimicrobial activity against Escherichia coli MTCC 4315 at 25 ug/ml; details: read-out: IZ
Candida albicans [11] = assay: Antifungal activity against Candida albicans MTCC 183 at 25 ug/ml; details: read-out: IZ
Aspergillus niger [12] = assay: Antifungal activity against Aspergillus niger MTCC 282 at 10 ug/ml; details: read-out: IZ
Candida albicans [13] = assay: Antifungal activity against Candida albicans MTCC 183 at 10 ug/ml; details: read-out: IZ
Aspergillus niger [14] = assay: Antifungal activity against Aspergillus niger MTCC 282 at 50 ug/ml; details: read-out: IZ
Escherichia coli [15] = assay: Antimicrobial activity against Escherichia coli MTCC 4315 at 10 ug/ml; details: read-out: IZ
Candida albicans [16] = assay: Antifungal activity against Candida albicans MTCC 183 at 50 ug/ml; details: read-out: IZ

| SMILES | zone of inhibition at 50 µg/mL (Escherichia coli [1]) [mm] | zone of inhibition at 10 µg/mL (Bacillus subtilis [2]) [mm] | zone of inhibition at 25 µg/mL (Bacillus subtilis [3]) [mm] | zone of inhibition at 50 µg/mL (Bacillus subtilis [4]) [mm] | zone of inhibition at 25 µg/mL (Aspergillus niger [5]) [mm] | inhibition in vivo at 20 mg/kg (Rattus norvegicus [6]) [%] | inhibition in vivo at 20 mg/kg (Rattus norvegicus [7]) [%] | inhibition in vivo at 20 mg/kg (Rattus norvegicus [8]) [%] | inhibition in vivo at 20 mg/kg (Rattus norvegicus [9]) [%] | Activity (Mus musculus) [%] | zone of inhibition at 25 µg/mL (Escherichia coli [10]) [mm] | zone of inhibition at 25 µg/mL (Candida albicans [11]) [mm] | zone of inhibition at 10 µg/mL (Aspergillus niger [12]) [mm] | zone of inhibition at 10 µg/mL (Candida albicans [13]) [mm] | zone of inhibition at 50 µg/mL (Aspergillus niger [14]) [mm] | zone of inhibition at 10 µg/mL (Escherichia coli [15]) [mm] | zone of inhibition at 50 µg/mL (Candida albicans [16]) [mm] |
| --- | --- | --- | --- | --- | --- | --- | --- | --- | --- | --- | --- | --- | --- | --- | --- | --- | --- |
| Cc1cc(=O)oc2cc(OC(=O)CNc3ccccc3)ccc12 | 10.4 | 10.4 | 11.8 | 12.6 | 10.2 | 10.7 | 29.4 | 30.8 | 13.7 | 24 | – | – | – | – | – | – | – |
| Cc1cc(=O)oc2cc(OC(=O)CNc3ccccc3[N+](=O)[O-])ccc12 | – | 11.2 | 12.4 | 13.7 | – | 21.4 | 16.6 | 15.9 | 15.2 | 28 | 10.1 | 10.4 | 10.1 | – | – | – | – |
| Cc1cc(=O)oc2cc(OC(=O)CNc3cccc([N+](=O)[O-])c3)ccc12 | 11.1 | – | 11.2 | 13.4 | 10.5 | 28.5 | 30.7 | 34 | 32.2 | 13 | 11.3 | – | – | 10.5 | 11.4 | 10.3 | – |
| Cc1cc(=O)oc2cc(OC(=O)CNc3ccc([N+](=O)[O-])cc3)ccc12 | 16.9 | 10.2 | 12.1 | 13.4 | – | 12.5 | 17.9 | 20.2 | 23.7 | 28 | 14.2 | 10.2 | – | – | 10.2 | 12.2 | 11.4 |
| Cc1cc(=O)oc2cc(OC(=O)CNc3ccccc3Cl)ccc12 | 12.6 | – | – | – | 10.2 | 21.4 | 11.5 | 12.8 | 23.7 | 21 | 10.8 | – | – | – | 12.4 | – | 10.4 |
| Cc1cc(=O)oc2cc(OC(=O)CNc3ccc(Cl)cc3)ccc12 | 12.6 | – | – | 12.3 | 10.2 | 10.7 | 23 | 15.9 | 16.1 | 11 | 10.8 | 12.2 | – | 10.6 | 12.1 | – | 13.4 |
| COc1ccccc1NCC(=O)Oc1ccc2c(C)cc(=O)oc2c1 | 10.2 | 10.2 | 11.4 | – | – | 10.7 | 15.3 | 26.6 | 19.4 | 28 | – | – | 10.4 | – | 12.4 | – | 12.4 |
| COc1ccc(NCC(=O)Oc2ccc3c(C)cc(=O)oc3c2)cc1 | – | 11.2 | 13.3 | 14.4 | 13.2 | 30.3 | 33.3 | 37.2 | 28.8 | 17 | 11.2 | 12.4 | – | 10.2 | 14.1 | 10.5 | 13.2 |
| Cc1ccccc1NCC(=O)Oc1ccc2c(C)cc(=O)oc2c1 | – | – | – | 11.6 | 12.4 | 12.5 | 15.3 | 17 | 19.4 | 23 | 10.5 | – | 10.6 | – | 13.1 | – | 12.2 |
| Cc1cccc(NCC(=O)Oc2ccc3c(C)cc(=O)oc3c2)c1 | 16.9 | 10.5 | 12.4 | 13.6 | 12.2 | 12.5 | 15.3 | 15.9 | 23.7 | 13 | 14 | 13.4 | – | 11.4 | 13.4 | 11 | 14.4 |
| Cc1ccc(NCC(=O)Oc2ccc3c(C)cc(=O)oc3c2)cc1 | 14 | – | – | 12.3 | 10.5 | 14.2 | 20.5 | 20.2 | 6.7 | 28 | 13 | – | – | – | 11.4 | 11.2 | 12.4 |
| Cc1cc(=O)oc2cc(OC(=O)CNN3C=NNC3)ccc12 | 16.2 | 12.5 | 14.3 | 18.1 | 13.6 | 42.8 | 42.3 | 27.6 | 22.2 | 37 | 14.1 | 13.4 | 11.2 | 12.4 | – | – | 15.4 |
| Cc1cc(=O)oc2cc(OC(=O)CNc3nc4ccccc4s3)ccc12 | 14.5 | 10.4 | – | 18.1 | – | 30.3 | 35.9 | 40.4 | 40.6 | 35 | – | 12.2 | – | 13.4 | 12.4 | – | – |
| Cc1cc(=O)oc2cc(OC(=O)CNc3nccs3)ccc12 | 18.4 | 10.4 | 14.4 | 16.9 | 15.4 | 39.2 | 37.1 | 47.8 | 32.3 | 45 | 10.2 | – | 13.4 | 10.1 | 16.5 | – | 12.4 |
| NCC[C@H](O)C(=O)N[C@@H]1C[C@H](N)[C@@H](O[C@H]2O[C@H](CN)[C@@H](O)[C@H](O)[C@H]2O)[C@H](O)[C@H]1O[C@H]1O[C@H](CO)[C@@H](O)[C@H](N)[C@H]1O [AMIKACIN] | 20 | – | – | – | – | – | – | – | – | – | 16.2 | – | – | – | – | 14 | – |
| COC1=CC(=O)C[C@@H](C)[C@]12Oc1c(Cl)c(OC)cc(OC)c1C2=O [GRISEOFULVIN] | – | – | – | – | – | – | – | – | – | – | – | 14.2 | – | 12.6 | – | – | 18.2 |
| COc1ccc2c(c1)c(CC(=O)O)c(C)n2C(=O)c1ccc(Cl)cc1 [INDOMETHACIN] | – | – | – | – | – | 53.5 | 67.9 | 68.8 | 57.6 | 56 | – | – | – | – | – | – | – |
| CN[C@H](CC(C)C)C(=O)N[C@H]1C(=O)N[C@@H](CC(N)=O)C(=O)N[C@H]2C(=O)N[C@H]3C(=O)N[C@H](C(=O)N[C@H](C(=O)O)c4cc(O)cc(O)c4-c4cc3ccc4O)[C@H](O)c3ccc(c(Cl)c3)Oc3cc2cc(c3O[C@@H]2O[C@H](CO)[C@@H](O)[C@H](O)[C@H]2O[C@H]2C[C@](C)(N)[C@H](O)[C@H](C)O2)Oc2ccc(cc2Cl)[C@H]1O [VANCOMYCIN] | – | 14.2 | 18.2 | 20.1 | – | – | – | – | – | – | – | – | – | – | – | – | – |
